SR-BI HDL uptake: inhibitors of SR-BI mediated HDL lipid uptake, primary screen, ldlA[mSR-BI] cells, fluorescence, single point; ldlA[mSR-BI] CHO cells, DiI-HDL uptake fluorescence, 3 h; inhibition, % at 12.5 µM; hit rate 0.96% among 320,000;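 active = mean replicate inhibition of at least 70% and a set share of replicates each scoring 70 or more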
Target sequence (Q61009 whole entry, looked up): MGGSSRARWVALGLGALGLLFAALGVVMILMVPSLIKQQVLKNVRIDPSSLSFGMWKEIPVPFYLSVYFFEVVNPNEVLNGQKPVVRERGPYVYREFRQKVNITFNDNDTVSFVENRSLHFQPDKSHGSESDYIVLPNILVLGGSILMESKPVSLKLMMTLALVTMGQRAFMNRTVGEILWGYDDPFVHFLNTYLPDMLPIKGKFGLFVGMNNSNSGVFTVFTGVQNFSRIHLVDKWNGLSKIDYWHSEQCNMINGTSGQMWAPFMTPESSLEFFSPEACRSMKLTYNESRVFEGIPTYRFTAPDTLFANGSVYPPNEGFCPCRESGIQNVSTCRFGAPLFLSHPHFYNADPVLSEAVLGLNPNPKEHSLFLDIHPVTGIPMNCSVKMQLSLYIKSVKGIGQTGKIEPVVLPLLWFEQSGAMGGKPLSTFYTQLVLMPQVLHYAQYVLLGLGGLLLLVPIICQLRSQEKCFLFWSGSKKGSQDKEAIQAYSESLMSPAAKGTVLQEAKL
FXN GAA850 act: FXN promoter activators, primary screen, cell-based, luciferase luminescence, HEK293 lucGAA850; AID 540364, 2011; activation, % at 6 µM; HEK293 lucGAA850 FXN promoter luciferase reporter, 24 h; percent of 10 µM SAHA response; hit rate 0.56% among 360,000;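 active = activation above the average of all compounds screened plus 3 SD, cutoff fixed separately per campaign, cut at about 7.5% in these data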
GASC-1 inh: inhibitors of GASC-1 histone demethylase, primary screen, biochemical, fluorescence, DELFIA europium; GST-JMJD2C(1-420) H3K9me3 demethylation; inhibition, % at 2.35 µM; hit rate 0.069% among 330,000; AID 2099, 2009;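 active = more than half of a compound's replicate wells show inhibition beyond 50%, single wells judged on their own value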;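 note: signal counts dimethyl H3K9 product captured on neutravidin plate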
AHR act: AHR activators, primary screen, cell-based, luminescence, luciferase reporter, human; AHR-responsive luciferase reporter cells; Aryl hydrocarbon receptor (Homo sapiens), P35869; activation, % at 5 µM; hit rate 2.5% among 320,000; in the data active = activation above about 47%
SR-BI DiI-HDL act: activators of SR-BI mediated DiI-HDL uptake, primary screen, ldlA[mSR-BI] CHO cells, DiI fluorescence; 3 h; 100 = double the neutral-control signal; activation, % at 12.5 µM; hit rate 0.096% among 320,000; AID 504775, 2011;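 active = mean replicate activation of at least 60% and every replicate at or above 60%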
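Test system: SR-BI-overexpressing, LDLR-lacking CHO cells; Medium: Ham's F12 with 0.5% BSA, HEPES 25 mM, pH 7.4; Schedule: 3 h, 37 °C; Technique: bottom-read fluorescence, 550/595 nm.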
Each line names hits and unclear results; the compound was inactive in the other large screens. In the library only some 3.7% were active in any assay of this set; here they are far more common.

Cc1cccc(-c2nnc(NC(=O)c3cccs3)s2)c1	AHR act 47.8
O=C(NNC(=O)c1ccncc1)Nc1ccc(N=Nc2ccccc2)cc1	SR-BI HDL uptake 72.1 (no result: GASC-1 inh, AHR act)
CCOC(=O)c1cncc(C(=O)O)c1	none
COc1ccccc1Nc1nc(-c2cccc([N+](=O)[O-])c2)cs1	AHR act 79
O=C(Nc1nccs1)C(c1ccccc1)N1CCCC1 (stereo not drawn)	none
COc1ccccc1Nc1nc(C)cs1	none
O=C(O)CC(Cc1ccccc1)C(=O)NCC12CC3CC(CC(C3)C1)C2 (stereo not drawn)	none
CCN(CC)P(=O)(Nc1ccc(C)cc1Br)c1ccc(N(C)C)cc1NC(=O)c1ccco1 (stereo not drawn)	AHR act 48.6
Cc1nc2ccccc2c(C)c1CC(=O)OC(C)C(=O)NC1(C#N)CCCCC1 (stereo not drawn)	none
CCn1cc(Cl)c(C(=O)Nc2ccccc2C(N)=O)n1	AHR act 54.5
O=C(N/C(=C/c1cccc([N+](=O)[O-])c1)C(=O)N1CCCCC1)c1ccco1	none
S=C(NCCc1ccccc1)NCc1cccs1	none
COc1ccc(N2CCN(C(=O)CSc3nnc(-c4ccco4)n3C)CC2)cc1	GASC-1 inh 64.1 (no result: SR-BI HDL uptake, FXN GAA850 act, SR-BI DiI-HDL act)
NC(Cc1ccccc1)c1csc(NC(=O)Nc2ccccc2Oc2ccccc2)n1 (stereo not drawn)	none (no result: SR-BI HDL uptake, GASC-1 inh, AHR act, SR-BI DiI-HDL act)
COCc1cc(C)nc(Nc2ccccc2OC)c1C#N	AHR act 52
Cn1c(O)c(/C=N/NC(=O)c2cc3ccccc3cc2O)c2ccccc21	none (no result: SR-BI HDL uptake, SR-BI DiI-HDL act)
Cc1nc2ccccn2c1C(=O)NN=C1C2CC3CC(C2)CC1C3	AHR act 48
COc1ccc(NC(=O)c2oc3ccccc3c2NC(=O)C2CC2)cc1OC	none
CC(CN(C)Cc1ccccc1)OC(=O)c1cccc(F)c1 (stereo not drawn)	SR-BI DiI-HDL act 69.5
CC(=O)CSc1ncnc2c1cnn2-c1ccccc1	none
O=C(Nn1c(-c2ccccc2)nc2ccccc2c1=O)C1CCC1	AHR act 47.2 (no result: SR-BI HDL uptake, SR-BI DiI-HDL act)
COc1ccc(OC)c(NC(=O)C(=O)NNC(=O)C23CC4CC(CC(C4)C2)C3)c1	none
O=C(NCC1CCCO1)c1ccccc1OCc1ccc(Cl)cc1 (stereo not drawn)	none
O=C(COC(=O)c1ccc(F)c(S(=O)(=O)N2CCOCC2)c1)Nc1ccc2c(c1)OCO2	none (no result: GASC-1 inh, AHR act)
COc1ccc(/C=N/Nc2nc3ccccc3[nH]2)c(OC)c1OC	AHR act 51
O=C(Nc1ccc(Cl)c(-c2nc3ccccc3[nH]2)c1)c1cccnc1	AHR act 52
c1ccc2c(Nc3nc(-c4ccncc4)nc4ccccc34)cccc2c1	AHR act 51.4 (no result: SR-BI HDL uptake, SR-BI DiI-HDL act)
CC(C)(C)SCCNC(=O)c1ccc(Cl)c([N+](=O)[O-])c1	SR-BI DiI-HDL act 79
CCOc1ccccc1Nc1nc(-c2sc(NC(=O)c3cccc(Cl)c3)nc2C)cs1	SR-BI HDL uptake 104, AHR act 64
Nc1cc(=O)[nH]c(=O)n1CCCc1ccccc1	none
COC(=O)c1c(NC(=O)Cc2cccs2)sc(C(=O)NC2CCCCC2)c1C	none
COc1cc(OC)cc(-c2c(-c3cccs3)c3cc(-c4ccc(OC)c(OC)c4)ccc3n2C)c1	SR-BI HDL uptake 78.9
COc1ccc(/C=N/NC(=O)c2ccc(N(C)S(=O)(=O)c3ccccc3)cc2)c(OC)c1	none
COc1ccccc1NC(=O)Cn1ncc2c1-c1ccccc1OC2	AHR act 58.5
O=C(CSc1ccc(-c2cccnc2)nn1)c1ccc([N+](=O)[O-])cc1	AHR act 58.0 (no result: SR-BI HDL uptake, SR-BI DiI-HDL act)
Cc1c(C(=O)Nc2c(C)n(C)n(-c3ccccc3)c2=O)oc2ccc(Cl)cc12	AHR act 51
COC(=O)N/N=C/c1cc(Cl)cc(Cl)c1OCc1ccccc1	AHR act 61.8
COc1ccccc1Nc1ccc(Nc2ccccc2OC)nn1	SR-BI HDL uptake 80.7
Cc1ccc(S(=O)(=O)N2CCN(C(=O)COC(=O)c3cc([N+](=O)[O-])ccc3NCCO)CC2)c(C)c1	SR-BI HDL uptake 79
CC(=O)Oc1ccc(C(=O)Nc2ccccc2C(=O)NCC(C)C)cc1	SR-BI HDL uptake 74.2
CCOC(=O)CSc1cccc2cccnc12	none
CCN(CC)C(=O)[C@H]1C[C@H](CC(=O)NC/C=C(\C)CCC=C(C)C)C(=O)N2CCc3c([nH]c4cc(CCC(=O)N(C)C)ccc34)[C@]12C	none (no result: GASC-1 inh, AHR act)
